For test [1], the target named is T1, Aldo-keto reductase family 1 member C3 (Homo sapiens) (UniProt P42330).
T1 sequence (whole entry): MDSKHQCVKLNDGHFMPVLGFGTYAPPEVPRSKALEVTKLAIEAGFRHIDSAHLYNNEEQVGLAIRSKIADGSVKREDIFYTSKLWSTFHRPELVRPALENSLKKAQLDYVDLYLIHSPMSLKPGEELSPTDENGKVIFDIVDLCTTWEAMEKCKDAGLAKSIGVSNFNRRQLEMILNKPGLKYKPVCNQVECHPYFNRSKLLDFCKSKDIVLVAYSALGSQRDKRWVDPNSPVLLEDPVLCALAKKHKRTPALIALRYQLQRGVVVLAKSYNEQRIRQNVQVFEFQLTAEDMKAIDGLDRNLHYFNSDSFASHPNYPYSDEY
In words: Inhibition of human 17beta-HSD5 expressed in HEK293 cells assessed as enzyme-mediated transformation of [14C]-4-androstene-3,17-dione in to [14C]-testosterone at 3 uM after 18 hrs. The format is cell-based. The gist of the method:
(§1)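 Intact HEK-293 cells stably over-expressing human 17β-HSD5, in freshly changed culture medium. [14C]-4-androstene-3,17-dione is added at 100 nM with inhibitor from an ethanolic solution; controls get ethanol only. After 18 h the conversion to [14C]-T is measured.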

Test [2] addresses T1, Aldo-keto reductase family 1 member C3 (Homo sapiens). In words: Inhibition of human 17beta-HSD5 expressed in HEK293 cells assessed as enzyme-mediated transformation of [14C]-4-androstene-3,17-dione in to [14C]-testosterone at 0.3 uM after 18 hrs. The format is cell-based. The gist of the method:
as §1

The target in test [3] is T2, Aldo-keto reductase family 1 member C3 (Homo sapiens, UniProt P42330).
T2 sequence (P42330 whole entry): T1 sequence (whole entry)
Description: Inhibition of human 17beta-HSD5 expressed in HEK293 cells assessed as enzyme-mediated transformation of [14C]-4-androstene-3,17-dione in to [14C]-testosterone after 18 hrs. It counts as cell-based. The gist of the method:
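Intact HEK-293 cells stably over-expressing human 17β-HSD5, in fresh culture medium. [14C]-4-androstene-3,17-dione 0.1 μM with inhibitor added in ethanol (ethanol alone as control), 18 h.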

In test [4] the target is T3, Progesterone receptor (Rattus norvegicus) (UniProt Q63449).
T3 sequence (whole entry): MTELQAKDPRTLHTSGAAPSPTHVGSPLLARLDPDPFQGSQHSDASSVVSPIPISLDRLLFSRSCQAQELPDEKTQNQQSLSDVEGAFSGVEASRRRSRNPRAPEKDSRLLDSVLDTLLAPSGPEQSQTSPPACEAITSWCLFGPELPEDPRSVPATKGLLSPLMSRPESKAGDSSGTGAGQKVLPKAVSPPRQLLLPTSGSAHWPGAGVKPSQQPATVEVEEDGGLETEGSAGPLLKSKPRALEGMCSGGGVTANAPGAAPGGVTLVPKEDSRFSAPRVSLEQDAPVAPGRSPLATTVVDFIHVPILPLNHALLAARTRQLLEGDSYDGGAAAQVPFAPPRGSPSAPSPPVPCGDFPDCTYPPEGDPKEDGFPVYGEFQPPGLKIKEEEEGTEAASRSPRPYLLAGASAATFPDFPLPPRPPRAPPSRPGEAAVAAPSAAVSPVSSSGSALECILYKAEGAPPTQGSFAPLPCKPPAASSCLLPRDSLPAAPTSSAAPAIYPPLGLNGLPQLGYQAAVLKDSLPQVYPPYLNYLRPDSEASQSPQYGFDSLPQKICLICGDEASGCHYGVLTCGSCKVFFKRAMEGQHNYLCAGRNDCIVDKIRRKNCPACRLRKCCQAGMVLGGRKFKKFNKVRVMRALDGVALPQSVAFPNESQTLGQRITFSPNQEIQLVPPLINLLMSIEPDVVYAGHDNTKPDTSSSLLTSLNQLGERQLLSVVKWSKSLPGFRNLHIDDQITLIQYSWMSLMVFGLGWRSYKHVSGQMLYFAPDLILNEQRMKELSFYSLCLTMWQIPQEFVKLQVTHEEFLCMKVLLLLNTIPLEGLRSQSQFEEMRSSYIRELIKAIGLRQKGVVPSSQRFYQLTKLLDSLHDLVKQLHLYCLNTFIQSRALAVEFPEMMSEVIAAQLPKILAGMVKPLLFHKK
In words: Binding affinity to rat uterus progesterone receptor at 0.01 uM.

Test [5] deals with T4, 17-beta-hydroxysteroid dehydrogenase type 2 (Homo sapiens) (UniProt P37059).
T4 sequence (whole entry): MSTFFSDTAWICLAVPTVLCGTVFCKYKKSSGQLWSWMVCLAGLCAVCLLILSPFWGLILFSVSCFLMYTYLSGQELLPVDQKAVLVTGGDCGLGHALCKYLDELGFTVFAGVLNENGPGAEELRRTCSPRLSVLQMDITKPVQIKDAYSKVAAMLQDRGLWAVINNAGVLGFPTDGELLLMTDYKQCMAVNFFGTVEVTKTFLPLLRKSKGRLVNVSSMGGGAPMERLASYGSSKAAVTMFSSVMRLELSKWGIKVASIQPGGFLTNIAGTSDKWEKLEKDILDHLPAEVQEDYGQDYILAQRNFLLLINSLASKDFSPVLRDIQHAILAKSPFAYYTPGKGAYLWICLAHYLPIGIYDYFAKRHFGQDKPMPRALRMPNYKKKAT
In words: Inhibition of human 17beta-HSD2 expressed in HEK293 cells assessed as enzyme-mediated transformation of [14C]-testosterone in to [14C]-4-androstene-3,17-dione at 0.1 uM. It counts as cell-based.

The target of test [6] is T4, 17-beta-hydroxysteroid dehydrogenase type 2 (Homo sapiens). In words: Inhibition of human 17beta-HSD2 expressed in HEK293 cells assessed as enzyme-mediated transformation of [14C]-testosterone in to [14C]-4-androstene-3,17-dione at 1 uM. It counts as cell-based.
The target in test [7] is T5, 17-beta-hydroxysteroid dehydrogenase type 3 (Homo sapiens) (UniProt P37058).
T5 sequence (whole entry): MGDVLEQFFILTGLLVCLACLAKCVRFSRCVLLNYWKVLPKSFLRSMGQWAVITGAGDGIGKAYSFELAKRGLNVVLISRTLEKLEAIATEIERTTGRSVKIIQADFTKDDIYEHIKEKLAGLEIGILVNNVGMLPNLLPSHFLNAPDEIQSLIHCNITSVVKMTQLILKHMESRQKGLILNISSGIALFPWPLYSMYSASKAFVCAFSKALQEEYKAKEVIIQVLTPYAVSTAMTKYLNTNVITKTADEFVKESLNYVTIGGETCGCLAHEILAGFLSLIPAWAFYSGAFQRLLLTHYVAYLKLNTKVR
In words: Inhibition of human 17beta-HSD3 expressed in HEK293 cells assessed as enzyme-mediated transformation of [14C]-4-androstene-3,17-dione in to [14C]-testosterone at 1 uM. It counts as cell-based.

Test [8] has as its target T5, 17-beta-hydroxysteroid dehydrogenase type 3 (Homo sapiens). Description: Inhibition of human 17beta-HSD3 expressed in HEK293 cells assessed as enzyme-mediated transformation of [14C]-4-androstene-3,17-dione in to [14C]-testosterone at 0.1 uM. The format is cell-based.

Activity calls are given as the source filed them. The rule behind the calls is not given here.

Regarding `CCCC1CC[C@@]2(CC[C@H]3[C@@H]4CCc5cc(O)ccc5[C@H]4CC[C@@]32C)OC1=O` (mixture of isomers), the inhibition in test [1] is 83%; in test [2], 41%.

On to `C[C@]12CC[C@@H]3c4ccc(O)cc4CC[C@H]3[C@@H]1C[C@H]1CCC(=O)O[C@H]12`, for which the inhibition in test [1] is 52%; in test [2], 6%.

For `C[C@]12CC[C@@H]3c4ccc(O)cc4CC[C@H]3[C@@H]1CC[C@@]21CCCCC(=O)O1`, the inhibition in test [1] turned out to be 93%; in test [2], 90%. Also, in test [3], the IC50 worked out at 42 nM.

Regarding `C[C@]12CCC(=O)CC1C(=O)C[C@@H]1[C@@H]2CC[C@@]2(C)[C@H]1CC[C@@]21CCC(=O)O1` (stereo partly drawn), the values for the inhibition in test [1] and in test [2] were 45% and 14%, respectively.

For `C[C@@H]1C[C@H]2[C@@H]3CCC4=CC(=O)C=C[C@]4(C)[C@@]3(F)[C@@H](O)C[C@]2(C)[C@@]1(O)C(=O)CO`, in test [4], the Activity was determined as 0%.

Consider `CC1CC[C@@]2(CC[C@H]3[C@@H]4CCc5cc(O)ccc5[C@H]4CC[C@@]32C)OC1=O` (mixture of isomers), for which the figures for the inhibition in test [1] and in test [2] were 94% and 93%, respectively. The outcome in test [5] and in test [6] was Active. Besides, the IC50 in test [3] amounted to 16 nM.

As to `C[C@]12CCC(=O)C=C1CC[C@@H]1[C@@H]2CC[C@@]2(C)[C@H]1CC[C@@]21CCC(=O)O1`, the results for the inhibition in test [1] and in test [2] were 61% and 19%, respectively.

As for `C[C@]12CC[C@@H]3c4ccc(O)cc4CC[C@H]3[C@@H]1CC[C@@]21CCC(O)O1` (mixture of isomers), the inhibition in test [1] was determined as 61%; in test [2], 19%.

`C[C@]12CCC3(CCC(=O)O3)CC1CC[C@@H]1[C@@H]2CC[C@@]2(C)[C@H]1CC[C@@]21CCC(=O)O1` (stereo partly drawn): the inhibition is 29% in test [1] and 7% in test [2].

On to `C[C@]12CC[C@@H]3c4ccc(O)cc4CC[C@H]3[C@@H]1C[C@@H]1CCCC(=O)O[C@@H]12`, for which the inhibition is 91% in test [1] and 70% in test [2]. The IC50 in test [3] stood at 66 nM.

For `C[C@]12CC[C@@H]3c4ccc(O)cc4CC[C@H]3[C@@H]1CC[C@@]21CCCC(=O)O1`, the inhibition in test [1] amounted to 95%; in test [7] it was 34%; in test [2], 92%; in test [8], 25%. The outcome in test [5] and in test [6] was Active. Also, the IC50 in test [3] came out at 20 nM.

In the case of `CC(=O)S[C@@H]1CC2=CC(=O)CC[C@]2(C)[C@H]2CC[C@@]3(C)[C@@H](CC[C@@]34CCC(=O)O4)[C@H]12`, the inhibition was found to be 57% in test [1] and 27% in test [2].

Consider `CC1CC(=O)O[C@]2(CC[C@H]3[C@@H]4CCc5cc(O)ccc5[C@H]4CC[C@@]32C)C1` (mixture of isomers), for which the inhibition came out at 94% in test [1] and 88% in test [2]. In addition, the IC50 in test [3] was found to be 19 nM.

On to `COC(=O)C1CC[C@@]2(CC[C@H]3[C@@H]4CCc5cc(O)ccc5[C@H]4CC[C@@]32C)OC1=O` (mixture of isomers), for which the inhibition in test [1] was found to be 92%; in test [2], 78%. The IC50 in test [3] amounted to 72 nM.

Take `C[C@]12CC[C@@H]3c4ccc(O)cc4CC[C@H]3[C@@H]1CC[C@]21CCC(=O)O1`: the inhibition in test [1] came out at 45%; in test [2], 22%.

On to `COC1CC[C@@]2(CC[C@H]3[C@@H]4CCc5cc(O)ccc5[C@H]4CC[C@@]32C)O1` (stereo in doubt; 8), for which the inhibition in test [1] worked out at 16%; in test [2], 0%.

Regarding `C[C@]12CC[C@@H]3c4ccc(O)cc4CC[C@H]3[C@@H]1CC[C@@]21CCC(=O)O1`, the inhibition in test [1] amounted to 79%; in test [2] it was 47%.

As to `C[C@]12CC[C@@H]3c4ccc(O)cc4CC[C@H]3[C@@H]1C[C@@H]1CCC(=O)O[C@@H]12`, the values for the inhibition in test [1] and in test [2] were 85% and 55%, respectively.

As for `C=CCC1CC[C@@]2(CC[C@H]3[C@@H]4CCc5cc(O)ccc5[C@H]4CC[C@@]32C)OC1=O` (mixture of isomers), the figures for the inhibition in test [1] and in test [2] were 91% and 68%, respectively. The IC50 in test [3] was 107 nM.

For the compound `C[C@]12CCC(=O)CC1CC[C@@H]1[C@@H]2CC[C@@]2(C)[C@H]1CC[C@@]21CCC(=O)O1` (stereo partly drawn), the inhibition in test [1] worked out at 63%; in test [2], 15%.

Turning to `C[C@]12CC[C@@H]3c4ccc(O)cc4CC[C@H]3[C@@H]1CC[C@@H]2O`, the Activity in test [4] was 6%.

In turn, `C[C@]12CCC(=O)C[C@@H]1CC[C@@H]1[C@@H]2CC[C@]2(C)[C@@H](O)CC[C@@H]12` came in with an Activity in test [4] of 3%.

For `C[C@]12CC[C@@H]3c4ccc(O)cc4CC[C@H]3[C@@H]1C[C@@H]1CC(=O)O[C@@H]12`, the values for the inhibition in test [1] and in test [2] were 62% and 30%, respectively.

As to `C[C@]12CCC(=O)C=C1CC[C@@H]1[C@@H]2CC[C@]2(C)C(=O)CC[C@@H]12`, the figures for the inhibition in test [1] and in test [2] were 45% and 21%, respectively.

Take `COC1CC[C@@]2(CC[C@H]3[C@@H]4CCc5cc(O)ccc5[C@H]4CC[C@@]32C)O1` (stereo in doubt; 7): the inhibition amounted to 4% in test [1] and 0% in test [2].

In the case of `C[C@]12CC[C@@H]3c4ccc(O)cc4CC[C@H]3[C@@H]1CC[C@@]21CC=CC(=O)O1`, the values for the inhibition in test [1] and in test [2] were 92% and 79%, respectively. Besides, the IC50 in test [3] is 49 nM.

The values are drawn from ChEMBL document CHEMBL1153852, “Steroidal lactones as inhibitors of 17beta-hydroxysteroid dehydrogenase type 5: chemical synthesis, enzyme inhibitory activity, and assessment of estrogenic and androgenic activities” (Eur J Med Chem, 2009).
